ChEMBL document CHEMBL3822424, “Design and synthesis of 1H-pyrazolo[3,4-c]pyridine derivatives as a novel structural class of potent GPR119 agonists” (Bioorg Med Chem Lett, 2016)
≈ marks a conversion by molar mass, not a printed value.

Assays:
[1] = Drug metabolism in human liver microsomes after 15 mins; format: ADME; settings: read-out: Drug metabolism
Method in brief: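 Compound incubated 15 min with human liver microsomes at 1 mg protein/mL; result expressed as percent metabolized.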

[2] = target: T1, Glucose-dependent insulinotropic receptor (Homo sapiens, UniProt Q8TDV5); assay: Agonist activity at human GPR119 expressed in Flp-In-T-Rex-HEK293 cells after 30 mins by cAMP accumulation assay; format: functional, cell-based
T1 sequence (Q8TDV5 whole entry): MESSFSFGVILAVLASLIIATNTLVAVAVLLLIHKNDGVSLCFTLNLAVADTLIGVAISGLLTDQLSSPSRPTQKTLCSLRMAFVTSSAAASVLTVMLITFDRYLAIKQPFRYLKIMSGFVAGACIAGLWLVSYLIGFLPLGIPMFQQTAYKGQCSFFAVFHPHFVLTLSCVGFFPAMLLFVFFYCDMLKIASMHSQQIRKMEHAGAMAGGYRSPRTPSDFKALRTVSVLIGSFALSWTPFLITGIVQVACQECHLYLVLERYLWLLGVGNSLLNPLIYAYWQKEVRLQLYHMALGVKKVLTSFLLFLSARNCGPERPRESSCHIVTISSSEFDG
Method in brief: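 Flp-In-T-Rex-HEK293 cells overexpressing human GPR119, induced with tetracycline for 24 h, plated at 5000 cells/well in D-MEM assay buffer with 1 mM IBMX and 0.01% BSA. Cells exposed to compound for 30 min at 37 °C. cAMP read by HTRF kit (HiRange). Response = stimulated minus basal cAMP. EC50 = concentration giving 50% of maximal response.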

[3] = Thermodynamic solubility of the compound in phosphate buffer at pH 6.8; format: physicochemical; settings: read-out: Therm_solubility
Method in brief: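 Thermodynamic solubility measured in pH 6.8 phosphate buffer.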

[4] = AUC (0 to infinity) in Sprague-Dawley rat at 10 mg/kg, po; format: ADME, organism-based; set-up: dose 10 mg/kg, time infinity, route oral; settings: in vivo
[5] = Volume of distribution at steady state in Sprague-Dawley rat at 3 mg/kg, iv; format: ADME, organism-based; settings: in vivo, read-out: Vdss
[6] = Half life in Sprague-Dawley rat at 3 mg/kg, iv; format: ADME, organism-based; settings: in vivo
[7] = Permeability of the compound at pH 6.2 by PAMPA; format: ADME; settings: read-out: permeability
[8] = Oral bioavailability in Sprague-Dawley rat at 10 mg/kg; format: ADME, organism-based; settings: in vivo
[9] = Clearance in Sprague-Dawley rat at 3 mg/kg, iv; format: ADME, organism-based; settings: in vivo

In the case of `CC(C)(OC(=O)N1CCC(n2ncc3cc(-c4ccc(S(C)(=O)=O)cc4)ncc32)CC1)C(F)F`, the metabolised at 0.25 h [1] is reported as 3.9% and the EC50 [2] is reported as 0.023 µM.

Compound `CC(C)(C)OC(=O)N1CCC(n2ncc3cc(-c4ccc(S(C)(=O)=O)cc4)ccc32)CC1` has an EC50 [2] of 0.031 µM.

In the case of `CC(C)CCN1CCC(n2ncc3cc(-c4ccc(S(C)(=O)=O)cc4)ncc32)CC1`, the EC50 [2] is reported as 0.22 µM.

`CCCNC(=O)c1cc(F)c(-c2cc3cnn(C4CCN(C(=O)OC(C)C)CC4)c3cn2)cc1F` gave an EC50 [2] of 0.014 µM.

`CC(C)OC(=O)N1CCC(n2ncc3cc(Oc4ccc(S(C)(=O)=O)cc4)ncc32)CC1` showed an EC50 [2] of 0.177 µM.

In the case of `CC(C)(C)OC(=O)N1CCC(n2ncc3cc(-c4ccc(S(C)(=O)=O)cc4)ncc32)CC1`, the EC50 [2] is reported as 0.02 µM.

With `CCc1cnc(N2CCC(n3ncc4cc(-c5cc(F)c(C(=O)NCCO)cc5F)ncc43)CC2)nc1` the solubility thermodynamic [3] was 0.69 µg/mL (≈ 1.36 µM), the metabolised at 0.25 h [1] was 35.8% and the EC50 [2] was 0.015 µM.

In the case of `CC(C)OC(=O)N1CCC(n2ncc3cc(-c4ccc(S(C)(=O)=O)nc4)ncc32)CC1`, the EC50 [2] is reported as 0.197 µM.

Compound `CC(C)OC(=O)N1CCC(n2ncc3cc(-c4cc(F)c(C(N)=O)cc4F)ncc32)CC1` has an EC50 [2] of 0.052 µM.

With `CC(C)OC(=O)N1CCC(n2ncc3cc(-c4cc(F)c(C(=O)N(C)C)cc4F)ncc32)CC1` the EC50 [2] was 0.046 µM.

For `CC(C)OC(=O)N1CCC(n2ncc3cc(-c4ccc(S(C)(=O)=O)cc4)ncc32)CC1`, the solubility thermodynamic [3] was 0.67 µg/mL (≈ 1.51 µM), the metabolised at 0.25 h [1] was 24.1% and the EC50 [2] was 0.042 µM.

`CC(C)OC(=O)N1CCC(n2ncc3cc(-c4ccc(C(N)=O)cc4F)ncc32)CC1` showed an EC50 [2] of 0.097 µM.

Compound `CC(C)OC(=O)N1CCC(n2ncc3cc(-c4cc(F)c(C(=O)NCCO)cc4F)ncc32)CC1` has an EC50 [2] of 0.092 µM.

In the case of `CC(C)(OC(=O)N1CCC(n2ncc3cc(-c4ccc(S(C)(=O)=O)cc4F)ncc32)CC1)C(F)F`, the solubility thermodynamic [3] is reported as < 0.06 µg/mL, the metabolised at 0.25 h [1] is reported as 2.1% and the EC50 [2] is reported as 0.01 µM.

With `CCc1cnc(N2CCC(n3ncc4cc(-c5ccc(S(C)(=O)=O)cc5F)ncc43)CC2)nc1` the solubility thermodynamic [3] was 0.34 µg/mL (≈ 0.707 µM), the AUC(0-inf) [4] was 1.93 µg·h/mL and the Vd [5] was 0.537 L/kg. It also gave a half-life [6] of 37 min, a Papp [7] of 1120 nm/s and a bioavailability [8] of 12.6%. It also gave a clearance [9] of 0.759 L/h/kg, a metabolised at 0.25 h [1] of 14.3% and an EC50 [2] of 0.004 µM.

With `CCc1cnc(N2CCC(n3ncc4cc(-c5ccc(S(C)(=O)=O)cc5)ncc43)CC2)nc1` the metabolised at 0.25 h [1] was 20.3% and the EC50 [2] was 0.013 µM.

With `CC(C)COC(=O)N1CCC(n2ncc3cc(-c4ccc(S(C)(=O)=O)cc4)ncc32)CC1` the metabolised at 0.25 h [1] was 79.8% and the EC50 [2] was 0.011 µM.

`CC(C)(C)OC(=O)N1CCC(n2nnc3cc(-c4ccc(S(C)(=O)=O)cc4)ccc32)CC1` gave an EC50 [2] of 0.063 µM.

`CC(C)OC(=O)N1CCC(n2ncc3cc(Oc4cccc(S(C)(=O)=O)c4)ncc32)CC1` showed an EC50 [2] of 0.266 µM.

`CCNC(=O)c1cc(F)c(-c2cc3cnn(C4CCN(C(=O)OC(C)C)CC4)c3cn2)cc1F` showed an EC50 [2] of 0.01 µM.

Compound `CC(C)OC(=O)N1CCC(n2ncc3cc(-c4ccc(S(C)(=O)=O)cc4F)ncc32)CC1` has an EC50 [2] of 0.027 µM.

Compound `Cc1ccc(N2CCC(n3ncc4cc(-c5ccc(S(C)(=O)=O)cc5)ncc43)CC2)nc1` has a metabolised at 0.25 h [1] of 44.1% and an EC50 [2] of 0.03 µM.
